SMILES strings stand for the structures.

The nature of this data set: Toxicity liver stage against HepG2, at 10uM. In kind it is cell-based. On the set-up: test concentration 10 uM, cell line HepG2-A16-CD81EGFP. The note with it: human, HepG2-A16-CD81EGFP cells; read-out: INHIBITION
In short, it runs like this: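 Uninfected HepG2-A16-CD81EGFP cells, 3 × 10^3 per well, 1536-well, plated on prespotted compound at 10 μM final, parasite-free screening media added to match infected plates; puromycin 10 μM positive, DMSO 0.5% negative; run in parallel with 48 h PbLuc assay at 37 °C, 5% CO2; viability by CellTiter-Glo luminescence, normalized to controls.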
As for `O=C(NC[C@H]1Cn2c(-c3ccccc3)cnc2CO1)C1CCOCC1`, the cytotoxicity at 10 µM was -0.869%.
For the compound `F[C@@H]1CN(C2CCC2)C[C@@H]1OCc1nc2ncccc2[nH]1`, the cytotoxicity at 10 µM was -6.66%.
On to `CCCC1CN(CCOc2ccccc2)C(=O)c2cccnc2O1` (stereo unspecified), for which the cytotoxicity at 10 µM is -6.77%.
With `COc1ccc(C(=O)N2CC[C@@]3(O)CCCC[C@H]3C2)cc1OC`, the cytotoxicity at 10 µM was -43.4%.
For `CC(C)c1sc(Cl)nc1C(=O)N1CCN(c2ccccn2)CC1` the value was -43.8%; for `CCc1ccc(CN2CCC3(CCCN(C(=O)N(C)C)C3)C2)o1` (stereo unspecified), 7.07%.
For `Cc1noc([C@]23COC[C@H]2CN(S(=O)(=O)N(C)C)C3)n1` the value was 10.9%; for `O=S(=O)(C1CC1)N1CC[C@]2(C[C@H](OCC3CCOCC3)CO2)C1`, 8.64%; for `Cc1noc(C2CCC3(CCN(C(=O)c4cnn(C)c4)CC3)O2)n1` (stereo unspecified), 8.77%.
For `CNc1oc(-c2ccc(OC)c(S(=O)(=O)N3CCCCC3)c2)nc1C#N` the value was 10.4%.
As for `Cc1nn(C)c2c(N3CCN(C(=O)C4CCCCC4)CC3)ncnc12`, the cytotoxicity at 10 µM came to 12.3%.
As for `Cc1cc(C)n(CCNc2ncnc3c2NC(=O)CN3)n1`, the figure is 6.61%; as for `CCn1nccc1CN(C)C(=O)Cn1nc(C)c(C)c1C`, 0.66%; as for `Cn1nc(C2CNCCO2)cc1CCOc1ccc(C(F)(F)F)cc1` (stereo unspecified), -7.54%.
`CC1Cc2ccccc2N1C(=O)Cn1nc(-c2cccs2)ccc1=O` (stereo unspecified): the cytotoxicity at 10 µM is -9.08%.
Regarding `CC(C)c1nccn1-c1cncc(C2CCCN(C3CCCCC3)C2)n1` (stereo unspecified), the cytotoxicity at 10 µM is -9.97%.
As for `Cc1cc(C(=O)Nc2ccc3c(c2)N(C)CCN(C)C3)on1`, the figure is 7.34%; as for `COc1c(CNCCc2c[nH]c3cc(F)ccc23)c(C(C)C)nn1C`, 4.64%; as for `CCOc1cccc(NC(=O)c2cc(C)on2)n1`, -2.14%.
As for `CCN(C)C(=O)c1cccc(C(=O)N(C)Cc2cccc(O)c2)c1`, the figure is 11.7%; as for `CCC1CN(C)c2ccccc2CN1C(=O)CCn1cncn1` (stereo unspecified), -1.87%; as for `CN(C)C(CNC(=O)OCC(F)(F)F)c1ccsc1` (stereo unspecified), -44.4%.
Consider `CCN(Cc1cccs1)S(=O)(=O)N(C)C(C)C`, for which the cytotoxicity at 10 µM was -49%.
Take `COc1ccc(Oc2ncccc2NC(=O)N2CCOC(C)C2)cc1` (stereo unspecified): the cytotoxicity at 10 µM turned out to be 2.65%.
`COc1ccc2c(c1)NC(=O)C2OC(=O)CC(C)(C)C` (stereo unspecified): the cytotoxicity at 10 µM was determined as 2.41%.
For the compound `Cc1noc(C)c1C(=O)NCc1cc[nH]n1`, the cytotoxicity at 10 µM amounted to 9.31%.
In the case of `CCC(=O)NCC(=O)Nc1c(C)cnn1Cc1cc(F)ccc1F`, the cytotoxicity at 10 µM is -2.59%.
Consider `NC(=O)C1CCCN1Cc1cccc(NC(=O)c2ccc(Cl)cc2F)c1` (stereo unspecified), for which the cytotoxicity at 10 µM was found to be 18.6%.
As for `O=C(C(CNCc1ccco1)c1ccccc1)N1CCOCC1` (stereo unspecified), the figure is -2.1%; as for `Cn1ccnc1CC1CCCN(C(=O)NCCOc2cccnc2)C1` (stereo unspecified), -5.19%.
Regarding `Oc1ccc(N2CCN(Cc3ccc(F)cc3Br)CC2)cc1`, the cytotoxicity at 10 µM was -13.2%.
Consider `COCc1cccc(NC(C(N)=O)c2ccc(Br)cc2)c1` (stereo unspecified), for which the cytotoxicity at 10 µM was determined as 2.94%.
`COCCN(CCOC)C(=O)c1ccc(Cn2nc(C)cc2C)cc1`: the cytotoxicity at 10 µM was -5.15%.
As for `Cc1noc(C)c1CS(=O)(=O)CC(=O)N(C)Cc1cccc(F)c1`, the cytotoxicity at 10 µM is -8.1%.
In the case of `Cc1cc(C(=O)NS(=O)(=O)Cc2ccon2)c(C)o1`, the cytotoxicity at 10 µM stood at 4.42%.
On to `O=C(c1ccc2c(c1)[nH]c(=O)n2C1CCCC1)N1CC(O)C1`, for which the cytotoxicity at 10 µM is -53.5%.
Take `CC(C)CC(C#N)NC(=O)c1ccc(Oc2cccnc2)cc1` (stereo unspecified): the cytotoxicity at 10 µM was -11.4%.
As for `CN1CCCC(NC(=O)c2ccc(C(=O)c3cc[nH]c3)cc2)C1` (stereo unspecified), the cytotoxicity at 10 µM is 11.9%.
As for `COc1ccc(CNC(C)c2cccc(Cl)c2)c(OC)c1OC` (stereo unspecified), the figure is 14%; as for `CCOCC1CN(CC2CCC2)Cc2nnn(CC3CC3)c21` (stereo unspecified), 12.7%.
Regarding `Cc1ncoc1C(=O)N1C[C@H]2CCC[C@@]2(COCC2CCOCC2)C1`, the cytotoxicity at 10 µM was 0.23%.
As for `Cc1ccc(CN(C)Cc2nc3ccc(F)cc3[nH]2)cn1`, the figure is -5.16%; as for `CCCc1nnc(N2CCN(c3ccccc3F)CC2)o1`, 5.85%; as for `O=C(NCc1csc2ccc(Cl)cc12)c1cc2n(n1)CCNC2`, -0.699%.
Take `CN(C)Cc1cc(-c2nccn2CCn2cccn2)ccc1O`: the cytotoxicity at 10 µM is -50.5%.
For `Cc1nnc(NC(=O)N2CCCCC2CCO)s1` (stereo unspecified), the cytotoxicity at 10 µM was -43.2%.
As for `CSCCC(=O)N1CCC(c2nccn2CCN(C)C)CC1`, the cytotoxicity at 10 µM was -4.17%.
Take `CN(C)C(=O)N1CCCC(C(=O)N(C)Cc2cnc(N)nc2)C1` (stereo unspecified): the cytotoxicity at 10 µM is -2.81%.
Consider `Cc1cc(C)n(CC(=O)N2CCCCC2CCN2CCCC2=O)c(=O)n1` (stereo unspecified), for which the cytotoxicity at 10 µM was determined as 5.09%.
As for `CC(C)(C)C(=O)N1CCC(n2cc(C3(O)CCCC3)nn2)CC1`, the cytotoxicity at 10 µM stood at 3.15%.
Regarding `Cc1c(C(C)NC(=O)Nc2ccc(F)cc2F)cnn1C` (stereo unspecified), the cytotoxicity at 10 µM is -46.2%.
For the compound `Cc1ccnn1CCC(=O)N1CCOC(CCc2ccccc2)C1` (stereo unspecified), the cytotoxicity at 10 µM was -51.1%.
As for `O=C1NCC2(CCCN(Cc3ccccc3OCCO)C2)O1` (stereo unspecified), the figure is -39.2%; as for `COCc1nnc(C(=O)N2CCCC(O)C2)o1` (stereo unspecified), 1.31%; as for `CCc1cc(CN(C)C(=O)CN2CC3(CCNCC3)OC2=O)on1`, 0.394%.
Regarding `CC(C(=O)O)N1CCc2onc(-c3ccc(F)c(F)c3)c2C1` (stereo unspecified), the cytotoxicity at 10 µM was determined as 14.9%.
On to `O=C(c1cc(Cn2ccc3ccccc32)[nH]n1)N1CCC[C@H]1CO`, for which the cytotoxicity at 10 µM is -1.99%.
For the compound `N[C@H]1CN(S(=O)(=O)N2CCCC2)C[C@@H]1c1ccccc1`, the cytotoxicity at 10 µM amounted to 6.86%.
As for `CCN(C)Cc1cnc(S(=O)(=O)CC)n1CCOC`, the figure is 4.38%; as for `Cc1cc(C)n(CC2CN(CC(=O)Nc3ccncc3)CCO2)n1` (stereo unspecified), -3.18%; as for `Cc1cnn(C2CCCN(C(=O)c3ccc(C(N)=O)cn3)C2)c1` (stereo unspecified), -7.35%.
Regarding `Cc1cc(CN2CCN(C(=O)NCc3c(C)noc3C)CC2)on1`, the cytotoxicity at 10 µM was 0.386%.
Turning to `CC(C)(C)NC(=O)NC(=O)CN1C=Nc2ccccc2S1(=O)=O`, the cytotoxicity at 10 µM was -8.68%.
With `CN(Cc1cccc(C#N)c1)Cc1nc2c(cnn2C)c(=O)[nH]1`, the cytotoxicity at 10 µM is -8.7%.
In the case of `CC(C)(C)c1nc(CN2CCOC(Cn3cncn3)C2)cs1` (stereo unspecified), the cytotoxicity at 10 µM is -7.2%.
Take `CN(C)C(=O)CCS(=O)(=O)Cc1cc(Cl)c2c(c1)OCO2`: the cytotoxicity at 10 µM was -5.09%.
With `Cc1ccc(C(=O)NS(=O)(=O)c2ccccc2Br)c(=O)[nH]1`, the cytotoxicity at 10 µM was -0.704%.
Take `Cc1nc(C2CCCN2CC(=O)NCCc2ccc(Cl)cc2)no1` (stereo unspecified): the cytotoxicity at 10 µM was determined as 8.52%.
As for `Cc1cc(CNC(=O)N(Cc2ccc(F)cc2F)C2CC2)no1`, the cytotoxicity at 10 µM was -18.5%.
Take `COc1ccc2cc(C(=O)N3CCCC(n4ccnc4C)C3)[nH]c2c1` (stereo unspecified): the cytotoxicity at 10 µM is -9.74%.
For `CCN1CCN(C2CCN(Cc3nc(C)c(C)o3)CC2)C1=O`, the cytotoxicity at 10 µM was -9.92%.
As for `Cc1nc(CN2CCCC(NCCOc3ccccc3C#N)C2)no1` (stereo unspecified), the cytotoxicity at 10 µM is -1.13%.
As for `O=C(NCCNC(=O)c1scnc1Cl)c1ccccc1Cl`, the cytotoxicity at 10 µM was -0.524%.
As for `O=C(NCCc1coc(-c2ccccc2)n1)NC1CC1`, the figure is -18.5%; as for `CNS(=O)(=O)Cc1ccc(CNc2cncc(-n3cccn3)n2)cc1`, -4.66%; as for `CN(Cc1ccsc1)C(=O)c1cccc(NS(C)(=O)=O)c1`, -5.72%.
On to `CC(NC(=O)NCCCN(C)C)c1ccc2c(c1)CCC(=O)N2` (stereo unspecified), for which the cytotoxicity at 10 µM is -8.03%.
Turning to `CCc1c(C(=O)N2CCCN(C(C)=O)CC2)cnn1C(C)(C)C`, the cytotoxicity at 10 µM is -3.93%.
As for `CCC(C)(C)NC(=O)C1CC(=O)N(CC2CC2)C1` (stereo unspecified), the figure is -4.72%; as for `Cc1ncsc1C(=O)NC1CCN(Cc2cccnc2)CC1`, -7.49%.
For `CC(C)c1cc(NC(=O)CN2CCc3c(nc(C(C)C)n3C)C2)on1` the value was -12.3%; for `Cc1cc(C)n(CC2CCCN2C(=O)c2ccc(C(N)=O)cn2)n1` (stereo unspecified), -3.87%; for `CCC(O)CN1CCN(C(=O)Cc2cc(Cl)ccc2OC)CC1` (stereo unspecified), -10.4%.
As for `Cc1nc(C)n(CC2CCCN2Cc2ccn(-c3ccccc3)n2)n1` (stereo unspecified), the figure is -5.01%.
With `O=C(CCN1CCOC(Cn2cccn2)C1)NC1CCCC1` (stereo unspecified), the cytotoxicity at 10 µM was determined as 4.98%.
With `Cc1nc(C(=O)N2CCC(Nc3cccnn3)CC2)cs1`, the cytotoxicity at 10 µM turned out to be 6.74%.
For the compound `O=C(Nc1nc2c(s1)CNCC2)NC1CCCC1`, the cytotoxicity at 10 µM is -2.37%.
As to `Cc1ccc(CN2Cc3ccccc3OC3(CCC(CO)CC3)C2)o1` (stereo unspecified), the cytotoxicity at 10 µM was -13.7%.
On to `CNCC1CCC(c2cc(CN(C)S(=O)(=O)N(C)C)n(C)n2)CC1` (stereo unspecified), for which the cytotoxicity at 10 µM is -1.33%.
As for `O=C(NC1CC1)[C@H]1C[C@@H]2CCN(CCc3ccccc3)C[C@H]2O1`, the cytotoxicity at 10 µM was determined as 6.46%.
Consider `c1cc(CNCc2ccnc(N3CCCC3)c2)c2c(c1)OCCO2`, for which the cytotoxicity at 10 µM turned out to be 3.64%.
For the compound `Cc1cccc(N2CCOCC3(C2)CN(c2cnn(C)c2)C(=O)CO3)n1` (stereo unspecified), the cytotoxicity at 10 µM was -0.136%.
As for `c1cncc(COCC2CC[C@H]3[C@H]2OCCN3Cc2ccoc2)c1` (stereo partly specified), the cytotoxicity at 10 µM was found to be 1.2%.
On to `COc1ccc(CN2CCOC3(CCCN(c4cnccn4)C3)C2)cc1` (stereo unspecified), for which the cytotoxicity at 10 µM amounted to 10.5%.
For `CC(C)N1[C@H](CN(C)C)C[C@@H]2CN(c3ncc(F)cn3)CC[C@@H]21`, the cytotoxicity at 10 µM was 11.7%.
Consider `O=C1NC(c2ccccc2)=N[C@@]12CC[C@@H]1CN(CC3CC3)C[C@@H]12`, for which the cytotoxicity at 10 µM came out at 9.79%.

(Values after ChEMBL document CHEMBL4513216, “Probing the Open Global Health Chemical Diversity Library for Multistage-Active Starting Points for Next-Generation Antimalarials” (ACS Infect Dis, 2020).)
